Experimental data of several laboratories.
Protocols differ between the studies behind these lines.

O=C1CC[C@H](N2Cc3cc(N4CCN(CC5CCN(c6ccc([C@@H]7c8ccc(O)cc8CC[C@@H]7c7ccccc7)cc6)CC5)CC4)ccc3C2=O)C(=O)N1  AUC(0-t) (female Sprague-Dawley rat, plasma; oral, 20 mg/kg, fasted): 11000 ng·h/mL
N#C[C@@]12C[C@@H]1[C@@H](n1cnc3c(N[C@@H](C4CCC4)C4CC4)nc(I)nc31)[C@H](O)[C@@H]2O  AUC(0-inf) (male Wistar rat, plasma; oral, 1 mg/kg): 19.2 ng·h/mL
C=C(F)C(=O)N1CCN(c2nc(OC[C@@H]3CCCN3C)nc3c2CCN(c2cccc4cccc(Cl)c24)C3)C[C@@H]1CC#N  AUC(0-t) (male Sprague-Dawley rat, plasma; intravenous, 5 mg/kg): 1860 ng·h/mL
COc1ccc2cc3n(c(=O)c2c1OC)CCc1cc2c(cc1-3)OCO2  AUC(0-inf) (male Sprague-Dawley rat, blood; oral, 50 mg/kg): 985 ng·h/mL
O=C(C=Cc1ccccc1)Nc1cc(-c2ccnc(N3CCC(O)CC3)c2)ccn1  AUC(0-inf) (female Sprague-Dawley rat, plasma; oral, 50 mg/kg): 1400 ng·h/mL
CCC[C@H](NC(=O)[C@@H]1CCCN1C(=O)[C@@H](NC(=O)[C@H](N)CC(N)=O)[C@@H](C)CC)C(=O)N[C@@H](CC(C)C)C(=O)N[C@@H](Cc1ccc(O)cc1)C(=O)N[C@H](CO)C(=O)N[C@@H](Cc1ccccc1)C(=O)N[C@@H](C)C(=O)N[C@H](CO)C(N)=O  AUC(0-t) (rat, plasma; subcutaneous, 10 mg/kg, single dose): 1200 ng·h/mL
CC(=Nc1ccc(N=Cc2cnccn2)cc1)N(C)C  AUC(0-t) (male Sprague-Dawley rat, plasma; oral, 200 mg/kg): 305 ng·h/mL
O=c1cc(-c2ccc(O)c(O)c2)oc2cc(O)cc(O)c12  AUC(0-inf) (male Sprague-Dawley rat, plasma; oral, 30 mg/kg): 98.6 ng·h/mL
CC1(CN)CCN(c2cnc3c(Sc4ccncc4Cl)n[nH]c3n2)CC1  AUC (male Sprague-Dawley rat, plasma; oral, 10 mg/kg): 411 ng·h/mL
C[C@H]1[C@@H](O)O[C@@H]2O[C@@]3(C)CC[C@H]4[C@H](C)CC[C@@H]1[C@@]24OO3  AUC(0-t) (Sprague-Dawley rat, plasma; oral, 10 mg/kg): 197 ng·h/mL
Cc1c(C(=O)O)ccc2c3n(nc12)[C@@H]1[C@H](C3)N(CC2CC2)[C@@]2(C(=O)Nc3cc(Cl)ccc32)[C@H]1c1cccc(Cl)c1F  AUC(0-inf) (male rat, plasma; oral, 2 mg/kg): 64.2 µM·h
O=C1c2ccncc2C(=O)c2c1[nH]c1ccccc21  AUC(0-inf) (rat, plasma; intravenous, 5 mg/kg, single dose): 8.58 µM·h
